The target of data set [1] is T1, STAT3 (Homo sapiens, UniProt P40763). In words: Western blot of STAT3 in BxPC-3. Format: cell-based. As to conditions: for effect on STAT3 expression: BxPC-3, 16 h, XD2–162 up to 5 μM, 1–6 at 0.5 μM. The gist of the method:
(§1)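 BxPC-3 cells (500 × 10^3/well) are treated with the test compound (concentrations up to 5 μM) for 16 h. They are lysed at 4 °C by sonication in Tris/NaCl/Triton X-100/SDS buffer, pH 7.4, with protease and phosphatase inhibitors. Protein is measured by BCA, run on 10 or 12% gels and transferred to PVDF. Blots are probed overnight at 4 °C for STAT3/pSTAT3 (1:1000) and GAPDH (1:4000), imaged by near-infrared fluorescence, and quantified by densitometry.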

Data set [2] has as its system pSTAT3. In words: Western blot of pSTAT3 in BxPC-3. Format: cell-based. As to conditions: BxPC-3, 16 h treatment. Put shortly: as §1
Data set [3] deals with MIA PaCa-2. The data set is described as follows: MTT cytotoxicity assay in MIA PaCa-2. As to conditions: read-out: IC50 (μM) MIA PaCa-2, 3 days, mean ± SD. Format: cell-based. Put shortly: (§2)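 Cells (3000–6000/well) are seeded and left overnight, then exposed to the test compound or DMSO vehicle for 3 days. MTT (3 mg/ml) is added for 3 h at 37 °C, and the formazan is dissolved in DMSO and read at 570 nm. IC50 comes from dose-response curves from three independent experiments, reported as mean ± SD.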

The subject of data set [4] is BxPC-3. In words: MTT cytotoxicity assay in BxPC-3. Format: cell-based. The gist of the method:
as §2

The target of data set [5] is GSPT1 (Homo sapiens, UniProt P15170). In words: Western blot of GSPT1 in BxPC-3. The class given is cell-based. The gist of the method:
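BxPC-3 cells (500 × 10^3/well) are exposed to the test compound for 16 h and lysed by sonication at 4 °C in Tris/NaCl/Triton/SDS buffer, pH 7.4, with protease and phosphatase inhibitors. After BCA quantitation, SDS-PAGE and PVDF transfer, membranes are probed overnight at 4 °C with anti-GSPT (1:1000) and GAPDH (1:4000). Detection uses near-infrared secondaries, with densitometric quantification.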

Data set [6] deals with ZFP91 (Homo sapiens, UniProt Q96JP5+Q96SW2). In words: Western blot of ZFP91 in BxPC-3. The class given is cell-based.
In data set [7] the test system is BxPC-3. The data set is described as follows: Colony formation assay in BxPC-3. The class given is cell-based. As to conditions: BxPC-3, 7–10 days.
Data set [8] addresses T1, STAT3. In words: Western blot of STAT3 in OVCAR-3. The class given is cell-based. As to conditions: OVCAR-3, negative control incapable of binding CRBN. Put shortly:
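OVCAR-3 cells are seeded at 500 × 10^3/well and treated with the test compound at several concentrations and times (read-out at 12 h). Lysis is by sonication at 4 °C in Tris/NaCl/Triton X-100/SDS buffer, pH 7.4, with protease and phosphatase inhibitors. After BCA quantitation, SDS-PAGE and PVDF transfer, blots are probed for STAT3 (1:1000) and GAPDH (1:4000) and imaged by near-infrared fluorescence.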

A short description of data set [9]: MTT assay. The class given is cell-based. As to conditions: Table S4.
For data set [10] the following is noted: Table S4; cited from earlier work.
In data set [11] the test system is tumor. As to conditions: within two weeks; cited from earlier work.
Data set [12] addresses T1, STAT3. As to conditions: leukemia and lymphoma cell lines; cited from earlier work.
The mark [13] stands for this setting: read-out: IC50 (μM) BxPC-3, MTT assay, 3 days, mean ± SD.
[14] abbreviates: Homo sapiens, BXPC-3, 72 h, read-out: IC50 (μM) BxPC-3, MTT assay, 3 days, mean ± SD.

Read-outs that look alike come from different tables or passages of the source.

T1 sequence (P40763 whole entry): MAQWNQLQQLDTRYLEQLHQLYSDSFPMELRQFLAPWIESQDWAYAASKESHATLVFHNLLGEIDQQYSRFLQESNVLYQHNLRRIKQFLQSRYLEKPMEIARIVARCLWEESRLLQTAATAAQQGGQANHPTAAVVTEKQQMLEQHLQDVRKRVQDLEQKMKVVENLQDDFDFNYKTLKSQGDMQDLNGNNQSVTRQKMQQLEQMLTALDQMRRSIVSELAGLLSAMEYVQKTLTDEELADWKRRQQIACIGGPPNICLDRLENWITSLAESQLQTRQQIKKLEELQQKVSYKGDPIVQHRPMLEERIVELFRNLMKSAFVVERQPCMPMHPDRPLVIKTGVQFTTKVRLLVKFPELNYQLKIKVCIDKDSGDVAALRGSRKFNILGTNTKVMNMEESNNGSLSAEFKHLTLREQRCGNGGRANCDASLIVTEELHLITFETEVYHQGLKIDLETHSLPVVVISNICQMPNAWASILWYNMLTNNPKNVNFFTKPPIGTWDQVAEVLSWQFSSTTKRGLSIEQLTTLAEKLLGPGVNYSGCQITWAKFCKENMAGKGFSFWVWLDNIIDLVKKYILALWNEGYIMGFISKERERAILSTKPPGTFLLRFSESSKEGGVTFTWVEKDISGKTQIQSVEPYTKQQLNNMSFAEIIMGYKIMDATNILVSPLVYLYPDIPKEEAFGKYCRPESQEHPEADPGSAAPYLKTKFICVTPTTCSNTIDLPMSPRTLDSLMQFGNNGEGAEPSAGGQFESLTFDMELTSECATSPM
ZFP91, sequence (Q96JP5 whole entry): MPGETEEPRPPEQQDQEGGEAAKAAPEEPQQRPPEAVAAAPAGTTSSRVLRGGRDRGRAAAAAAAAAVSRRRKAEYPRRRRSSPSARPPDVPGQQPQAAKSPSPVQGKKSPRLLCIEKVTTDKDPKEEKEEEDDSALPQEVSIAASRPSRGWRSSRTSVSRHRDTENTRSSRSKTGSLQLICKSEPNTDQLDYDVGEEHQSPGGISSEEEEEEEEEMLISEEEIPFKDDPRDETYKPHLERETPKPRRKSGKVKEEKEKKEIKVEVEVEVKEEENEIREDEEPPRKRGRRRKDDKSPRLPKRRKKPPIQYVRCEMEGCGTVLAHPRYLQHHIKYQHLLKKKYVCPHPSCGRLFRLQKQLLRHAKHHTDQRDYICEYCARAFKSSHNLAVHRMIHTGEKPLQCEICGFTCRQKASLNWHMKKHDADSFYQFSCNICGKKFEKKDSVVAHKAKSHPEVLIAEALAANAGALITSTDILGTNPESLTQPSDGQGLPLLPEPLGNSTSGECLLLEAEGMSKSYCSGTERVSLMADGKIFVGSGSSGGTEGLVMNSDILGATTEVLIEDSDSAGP
ZFP91, sequence (Q96SW2 whole entry): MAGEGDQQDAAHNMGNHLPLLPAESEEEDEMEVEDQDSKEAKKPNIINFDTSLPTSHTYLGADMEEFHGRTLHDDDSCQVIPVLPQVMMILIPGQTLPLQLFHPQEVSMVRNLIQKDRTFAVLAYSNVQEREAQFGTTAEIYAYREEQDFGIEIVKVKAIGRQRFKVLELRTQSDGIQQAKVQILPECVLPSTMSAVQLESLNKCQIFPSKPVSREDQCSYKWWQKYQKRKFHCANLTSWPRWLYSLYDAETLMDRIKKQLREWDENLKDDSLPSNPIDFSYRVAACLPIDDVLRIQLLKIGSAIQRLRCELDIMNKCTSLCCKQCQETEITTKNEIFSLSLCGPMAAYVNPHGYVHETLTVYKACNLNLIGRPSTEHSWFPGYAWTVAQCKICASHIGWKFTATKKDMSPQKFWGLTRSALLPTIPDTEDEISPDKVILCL
ZFP91, sequence (Q16531 whole entry partner): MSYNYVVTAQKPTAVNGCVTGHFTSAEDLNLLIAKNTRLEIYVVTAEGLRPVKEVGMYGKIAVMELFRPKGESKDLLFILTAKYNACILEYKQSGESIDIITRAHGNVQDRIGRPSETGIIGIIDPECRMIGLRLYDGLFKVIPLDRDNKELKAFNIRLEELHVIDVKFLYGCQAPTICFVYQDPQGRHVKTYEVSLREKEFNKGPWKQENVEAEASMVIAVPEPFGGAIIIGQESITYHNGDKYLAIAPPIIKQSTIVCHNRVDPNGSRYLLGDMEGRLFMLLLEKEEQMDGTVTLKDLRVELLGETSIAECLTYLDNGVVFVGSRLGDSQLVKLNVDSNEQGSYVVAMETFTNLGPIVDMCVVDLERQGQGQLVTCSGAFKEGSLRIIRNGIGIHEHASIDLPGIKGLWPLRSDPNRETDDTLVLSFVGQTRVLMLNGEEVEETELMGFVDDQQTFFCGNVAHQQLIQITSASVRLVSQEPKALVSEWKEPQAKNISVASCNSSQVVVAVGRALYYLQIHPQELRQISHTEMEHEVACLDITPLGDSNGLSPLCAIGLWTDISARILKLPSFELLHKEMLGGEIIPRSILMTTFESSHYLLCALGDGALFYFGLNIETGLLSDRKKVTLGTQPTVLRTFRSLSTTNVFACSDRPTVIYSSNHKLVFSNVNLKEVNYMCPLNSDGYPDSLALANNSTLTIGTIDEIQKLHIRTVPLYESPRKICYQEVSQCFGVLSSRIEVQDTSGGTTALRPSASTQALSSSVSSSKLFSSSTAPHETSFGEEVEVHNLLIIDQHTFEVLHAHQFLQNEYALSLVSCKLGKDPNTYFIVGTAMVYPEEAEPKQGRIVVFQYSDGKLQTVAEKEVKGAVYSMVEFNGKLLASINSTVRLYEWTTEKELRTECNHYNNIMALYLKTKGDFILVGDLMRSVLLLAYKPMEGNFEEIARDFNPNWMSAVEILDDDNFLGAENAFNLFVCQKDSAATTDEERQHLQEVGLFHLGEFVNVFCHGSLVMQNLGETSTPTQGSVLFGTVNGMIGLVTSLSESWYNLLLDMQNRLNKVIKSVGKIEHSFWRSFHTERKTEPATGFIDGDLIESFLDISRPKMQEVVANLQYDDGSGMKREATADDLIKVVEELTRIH
GSPT1, sequence (Q96SW2 whole entry partner): as the sequence (Q96SW2 whole entry) above
GSPT1, sequence (Q16531 whole entry partner): as the sequence (Q16531 whole entry partner) above
GSPT1, sequence (P15170 whole entry): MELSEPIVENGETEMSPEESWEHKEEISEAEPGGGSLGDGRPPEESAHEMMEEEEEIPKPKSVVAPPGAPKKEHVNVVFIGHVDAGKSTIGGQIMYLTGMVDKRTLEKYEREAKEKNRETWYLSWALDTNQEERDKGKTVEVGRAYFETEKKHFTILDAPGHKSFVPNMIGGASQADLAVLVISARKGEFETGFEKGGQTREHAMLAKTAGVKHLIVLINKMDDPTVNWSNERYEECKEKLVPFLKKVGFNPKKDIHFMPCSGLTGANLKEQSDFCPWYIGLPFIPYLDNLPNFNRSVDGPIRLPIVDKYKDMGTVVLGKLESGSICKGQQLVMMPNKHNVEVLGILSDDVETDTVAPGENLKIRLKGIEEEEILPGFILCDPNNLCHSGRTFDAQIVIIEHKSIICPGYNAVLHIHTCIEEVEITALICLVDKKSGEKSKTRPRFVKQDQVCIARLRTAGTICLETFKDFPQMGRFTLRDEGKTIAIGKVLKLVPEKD

In the case of `CN1C(=O)CCC(N2C(=O)c3cccc(NCCCCCC4CCN(CCNC(=O)c5cc6c(o5)C(=O)c5ccccc5C6=O)CC4)c3C2=O)C1=O` (stereo not shown) [11–7, N-(2-(4-(5-((2-(1-methyl-2,6-dioxopiperidin-3-yl)-1,3-dioxoisoindolin-4-yl)amino)pentyl)piperidin-1-yl)ethyl)-4,9-dioxo-4,9-dihydronaphtho[2,3-b]furan-2-carboxamide], the “effect on STAT3 expression” value in data set [1] was “did not have any effect”. Also, the “concentration at which a decrease in pSTAT3 level was achieved” value in data set [2] amounted to 5 μM.

With “N-(2-(2-(2-((2-(2,6-dioxopiperidin-3-yl)-1,3-dioxoisoindolin-5-yl)amino)ethoxy)ethoxy)ethyl)-4,9-dioxo-4,9-dihydronaphtho[2,3-b]furan-2-carboxamide [6–6c]”, the IC50 in [3] was 10.5 ± 3 µM; in [4] (setting [13]), 23.8 ± 3.9 µM.

For `O=C1CCC(N2C(=O)c3cccc(NCCCCCC4CCN(CCNC(=O)c5cc6c(o5)C(=O)c5ccccc5C6=O)CC4)c3C2=O)C(=O)N1` (stereo not shown) [3–6d, N-(2-(4-(5-((2-(2,6-dioxopiperidin-3-yl)-1,3-dioxoisoindolin-4-yl)amino)pentyl)piperidin-1-yl)ethyl)-4,9-dioxo-4,9-dihydronaphtho[2,3-b]furan-2-carboxamide], the “concentration at which a decrease in STAT3 protein expression was observed” value in data set [1] (BxPC-3, 16 h treatment) was 5 µM. For the same molecule, the GSPT1 protein level result in data set [5] is recorded as “did not degrade”. In data set [4] (setting [14]), the IC50 was under 1 µM. Moreover, the “concentration at which a decrease in pSTAT3 level was achieved” value in [2] turned out to be 1 μM. The “ZFP91 expression at the earlier time point” value in [6] (BxPC-3, 4 h) is reported as “no effect”. Moreover, the “inhibition of colony formation” value in [7] was “greater inhibitory activity than napabucasin”.

For the molecule `O=C(NCCOCCOCCNc1cccc2c1C(=O)N(C1CCCNC1=O)C2=O)c1cc2c(o1)C(=O)c1ccccc1C2=O` (stereo not shown) [10–5, N-(2-(2-(2-((1,3-dioxo-2-(2-oxopiperidin-3-yl)isoindolin-4-yl)amino)ethoxy)ethoxy)ethyl)-4,9-dioxo-4,9-dihydronaphtho[2,3-b]furan-2-carboxamide], in data set [8], the “activity on STAT3 expression compared with XD97” value is listed as “comparable activity to XD97”.

For the molecule “N-(5-(2-(2,6-dioxopiperidin-3-yl)-1-oxoisoindolin-4-yl)pentyl)-4,9-dioxo-4,9-dihydronaphtho[2,3-b]furan-2-carboxamide [8–1]”, the half-inhibitory concentration (IC50) amounted to 6.4 ± 3.4 µM in data set [3] and 13.8 ± 7.7 µM in data set [4] (setting [13]).

Regarding `Nc1cccc2c1C(=O)N(C1CCC(=O)NC1=O)C2=O` (stereo not shown) [Pomalidomide], the “no cytotoxicity in the MTT assay up to” value in data set [9] was over 30 µM.

On to `O=C(NCCN1CCCCC1)c1cc2c(o1)C(=O)c1ccccc1C2=O` [1–6, reference compound], for which the “greater cytotoxicity than napabucasin” value in data set [10] is over 10 fold. In data set [1], the “effect on STAT3 expression” value is “did not have any effect”.

Consider `O=C1CCC(N2C(=O)c3cccc(NCCCC4CCN(CCNC(=O)c5cc6c(o5)C(=O)c5ccccc5C6=O)CC4)c3C2=O)C(=O)N1` (stereo not shown) [3–6c, N-(2-(4-(3-((2-(2,6-dioxopiperidin-3-yl)-1,3-dioxoisoindolin-4-yl)amino)propyl)piperidin-1-yl)ethyl)-4,9-dioxo-4,9-dihydronaphtho[2,3-b]furan-2-carboxamide], for which the half-maximal inhibitory concentration (IC50) in data set [4] (setting [14]) was under 1 µM.

For `NC(=O)CC[C@H](NC(=O)[C@@H]1CC[C@@H]2CCN(C(=O)CCCCCC#Cc3cccc4c3CN(C3CCC(=O)NC3=O)C4=O)C[C@H](NC(=O)c3cc4cc(C(F)(F)P(=O)(O)O)ccc4[nH]3)C(=O)N21)C(=O)NC(c1ccccc1)c1ccccc1` (stereo partly shown) [SD-36], in data set [11], the tumor response entry is reported as “complete tumor regression”. For the same molecule, in data set [12], the “DC50 values for STAT3 degradation (in words)” value was “nanomolar”.

As to `CC(=O)c1cc2c(o1)C(=O)c1ccccc1C2=O` [NP, 2-acetylbenzo[f][1]benzofuran-4,9-dione, reference compound], in data set [5], the GSPT1 protein level result is listed as “not affected”. In addition, in [6] (BxPC-3, 16 h, up to 3 μM), the ZFP91 protein level result was “no effect”.

As to `O=C1CCC(N2C(=O)c3cccc(OCCCCNC(=O)c4cc5c(o4)C(=O)c4ccccc4C5=O)c3C2=O)C(=O)N1` (stereo not shown) [5–5a, N-(4-((2-(2,6-dioxopiperidin-3-yl)-1,3-dioxoisoindolin-4-yl)oxy)butyl)-4,9-dioxo-4,9-dihydronaphtho[2,3-b]furan-2-carboxamide], the “fold more potent than 5–5b” value in data set [4] (cytotoxicity IC50) is on record as about 2 fold.
